Screens deposited in PubChem by several laboratories.
An excerpt weighted towards active compounds, which were near 4.1% of everything screened.
KCNK9 inh: inhibitors of human KCNK9 two-pore domain potassium channel; Q9NPC2; HEK293 KCNK9, FluxOR thallium flux fluorescence; active compounds read low; AID 488922; B-score at 10 µM; 310,000 compounds, 1.2% hits;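 active means ratio B-score over 3 SD below the library mean, with starting fluorescence within 5 SD of its mean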;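 further: negative B-score means less thallium flux so channel inhibition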
Cl transport mod: modulates chloride dependent transport by human KCC2 | Q9H2X9 | KCC2 cells, thallium flux FluoZin-2 fluorescence | B-score of Tl+ flux slope (higher = more flux/activation; lower = inhibition) at 10 µM | 190,000 compounds, 2.2% hits | AID 1456;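 active means thallium flux slope and its plate-corrected score both differing from the plate sample mean at a set confidence after two filtering rounds, in either direction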;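 further: slope of fluorescence scaled to starting intensity during 10 to 20 s after thallium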
KCNK3 inh: human KCNK3 channel inhibition, primary screen | O14649 | CHO-KCNK3 thallium flux, FluxOR fluorescence; active compounds read low | B-score at 10 µM | 340,000 compounds, 0.84% hits | AID 602410;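 active means B-score under library mean minus 4 SD, starting fluorescence ratio at most library mean plus 5 SD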;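 further: more negative B-score means stronger inhibition of thallium flux through KCNK3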
KCNQ1 inh: blocks the human KCNQ1 potassium channel | 310,000 compounds, 1.3% hits | B-score at 10 µM | AID 2642 | P51787 | CHO-K1 KCNQ1, FluxOR thallium flux fluorescence; active compounds read high;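 active means compounds whose thallium flux B-score, printed positive for inhibition, exceeds three library SD while starting fluorescence stays within three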;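 further: channel opened by potassium depolarization with thallium stimulus after 20 min compound exposure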
hERG rescue: hERG (human) protection from proarrhythmic block; Q12809; CHO-hERG, FluxOR thallium flux, dofetilide IC70 present; activation (rescue from dofetilide block), less the hit threshold, % at 10 µM; 310,000 compounds, 0.51% hits; AID 1511;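 active means activation above the mean of controls blocked by dofetilide plus 5 SD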;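 further: thallium influx through hERG after potassium depolarization seen as dye fluorescence rise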
KCNQ1 pot: potentiates or activates the human KCNQ1 potassium channel; P51787; CHO-K1 KCNQ1, thallium flux FluxOR fluorescence; active compounds read high; B-score at 10 µM; 310,000 compounds, 0.35% hits;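 active means fluorescence ratio B-score, a plate-corrected score, at least three library SD, with initial intensity B-score within 5 SD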
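assay system = CHO-K1 cells stably expressing KCNQ1 | medium = assay buffer, equal DMSO in all wells | timing = 37 °C overnight plating, 90-min dark dye load, 20-min compound pretreatment | measured by = kinetic FluxOR thallium fluorescence, 10-s 1-Hz baseline, 110-s post-stimulus read | measure = fluorescence change relative to baseline, converted to B score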
* marks the source's active call; other numbers are inactive results.

CC(C)NC(=S)N/N=C/c1cc(Br)ccc1O was read as KCNK9 inh inactive, Cl transport mod 5.9*, KCNK3 inh inactive, KCNQ1 inh inactive, hERG rescue -21 and KCNQ1 pot inactive.
CC(C)COc1ccc(-c2nn(-c3ccccc3)cc2C(=O)Nc2nccs2)cc1 was read as KCNK9 inh inactive, Cl transport mod 0.69, KCNK3 inh inactive, KCNQ1 inh inactive, hERG rescue 14* and KCNQ1 pot 9*.
Screening CSc1nnc(CCNS(=O)(=O)c2ccccc2Br)n1C returned KCNK9 inh inactive, KCNK3 inh inactive, KCNQ1 inh inactive, hERG rescue -6 and KCNQ1 pot inactive.
O=C(NCc1ccco1)c1ccc(S(=O)(=O)N2CCCc3ccccc32)cc1 was read as KCNK9 inh -6.9*, KCNK3 inh inactive, KCNQ1 inh inactive, hERG rescue -9 and KCNQ1 pot inactive.
`O=C(O)c1cc(-c2cccc([N+](=O)[O-])c2)n[nH]1` gave KCNK9 inh inactive, Cl transport mod 1.1, KCNK3 inh inactive, KCNQ1 inh inactive, hERG rescue 49* and KCNQ1 pot inactive.
Screening COc1ccccc1C(=O)NC1CCCCCCC1 returned KCNK9 inh inactive, Cl transport mod -0.95, KCNK3 inh inactive, KCNQ1 inh inactive, hERG rescue -12 and KCNQ1 pot inactive.
`Cc1ccc(C)c(S(=O)(=O)Nc2ccc(O)c3ccccc23)c1` gave KCNK9 inh inactive, KCNK3 inh inactive, KCNQ1 inh inactive, hERG rescue -10 and KCNQ1 pot inactive.
`CC(Sc1nnc(C2CC2)n1C)C(=O)Nc1ccc(N2CCOCC2)cc1` (stereo not given) gave KCNK3 inh inactive.
CCOC(=O)C1=C(N)Oc2ccc3ccccc3c2C1c1cccnc1 (stereo not given) was read as KCNK9 inh inactive, Cl transport mod -0.38, KCNK3 inh inactive, KCNQ1 inh inactive, hERG rescue -6 and KCNQ1 pot inactive.
Cn1nnnc1SCC(=O)NC1CCCc2ccccc21 (stereo not given) was read as KCNK9 inh inactive, Cl transport mod 0.86, KCNK3 inh inactive, KCNQ1 inh inactive, hERG rescue 6.3* and KCNQ1 pot inactive.
`CC(=O)N[C@H]1[C@H](OC2CCCCC2)O[C@H](COC(C)=O)[C@@H](OC(C)=O)[C@@H]1OC(C)=O` gave KCNK9 inh inactive, KCNK3 inh inactive, KCNQ1 inh inactive, hERG rescue -2 and KCNQ1 pot 8*.
For O=C(CSc1nnc(CNc2ccc(F)cc2)o1)N1CCN(C(=O)c2ccco2)CC1 the results were KCNK9 inh inactive, Cl transport mod -0.63, KCNK3 inh inactive, KCNQ1 inh inactive, hERG rescue -1 and KCNQ1 pot inactive.
For O=C(NC(=S)Nc1cc(C(F)(F)F)ccc1Cl)c1ccccc1 the results were KCNK9 inh inactive, Cl transport mod 1.8, KCNK3 inh inactive, KCNQ1 inh inactive, hERG rescue 4.7* and KCNQ1 pot inactive.
`O=S(=O)([N-]c1nc2ccccc2nc1-[n+]1ccc(CCCc2ccccc2)cc1)c1cccs1` gave KCNK9 inh -6.8*, Cl transport mod -2.9, KCNK3 inh inactive, KCNQ1 inh inactive, hERG rescue -11 and KCNQ1 pot inactive.
CN(C(=O)c1cccc(NC(=O)Cc2ccc(NC(=O)C3CCN(C(=O)C4CCC4)CC3)cc2)c1)C1CCCCC1 was read as KCNK3 inh inactive.
For O=C(c1cccc(Oc2c(Cl)cccc2[N+](=O)[O-])c1)N1CCOCC1 the results were KCNK9 inh inactive, KCNK3 inh inactive, KCNQ1 inh inactive, hERG rescue -3 and KCNQ1 pot inactive.
Screening CCS(=O)(=O)c1nc(S(=O)(=O)c2ccc(C)cc2)c(N2CCC3(CC2)OCCO3)s1 returned KCNK9 inh inactive, KCNK3 inh inactive, KCNQ1 inh inactive, hERG rescue -9 and KCNQ1 pot inactive.
Screening CCN(CC)CCN(C(=O)c1ccc2c(c1)CCCC2)c1nc2ccc(C)cc2s1 returned KCNK9 inh inactive, KCNK3 inh inactive, KCNQ1 inh 12*, hERG rescue -31 and KCNQ1 pot inactive.
Screening CCOc1ccccc1NC(=O)c1ccc(NC(=O)c2ccco2)cc1 returned KCNK9 inh -6.6*, Cl transport mod 0.47, KCNK3 inh inactive, KCNQ1 inh inactive, hERG rescue -8 and KCNQ1 pot inactive.
For O=C(Nc1cccc(Cl)c1)c1cc(N=Nc2ccc([N+](=O)[O-])cc2Cl)ccc1O the results were KCNK9 inh inactive, Cl transport mod 11*, KCNK3 inh inactive, KCNQ1 inh 7*, hERG rescue -13 and KCNQ1 pot inactive.
CCc1cccc(OCC2Cn3c(nc4c3c(=O)[nH]c(=O)n4C)O2)c1 (stereo not given) was read as KCNK9 inh inactive, KCNK3 inh inactive, KCNQ1 inh inactive, hERG rescue -3 and KCNQ1 pot inactive.
`O=C1/C(=N\S(=O)(=O)c2cccs2)C([n+]2cccc(Cc3ccccc3)c2)=C([O-])c2ccccc21` gave KCNK9 inh -6.6*, Cl transport mod -0.58, KCNK3 inh inactive, KCNQ1 inh inactive, hERG rescue -8 and KCNQ1 pot inactive.
CCOC(=O)c1[nH]c2ccc(Cl)cc2c1NC(=O)/C=C/c1ccc2c(c1)OCO2 was read as KCNK9 inh inactive, Cl transport mod -0.043, KCNK3 inh inactive, KCNQ1 inh inactive, hERG rescue -10 and KCNQ1 pot inactive.
For CCCCn1nc(NC(=O)COC)c2cc3ccc(C)cc3nc21 the results were KCNK9 inh inactive, KCNK3 inh inactive, KCNQ1 inh inactive, hERG rescue 9.0* and KCNQ1 pot inactive.
CCOc1ccccc1CNC(=O)C1Cc2cc(S(=O)(=O)N3CCCCC3)ccc2N1C(C)=O (stereo not given) was read as KCNK9 inh inactive, KCNK3 inh inactive, KCNQ1 inh inactive, hERG rescue -14 and KCNQ1 pot inactive.
C/C(=N/Nc1nc(-c2ccccc2F)nc2ccccc12)c1ccccc1O was read as KCNK9 inh -7.3*, Cl transport mod -1.1, KCNK3 inh inactive, KCNQ1 inh 7*, hERG rescue -9 and KCNQ1 pot inactive.
Screening C=CC[n+]1ccc(/C=C2\C=Cc3cc(C)ccc3N2CC)c2ccccc21 returned Cl transport mod -0.58 and KCNK3 inh -15*.
CCSc1ccccc1C(=O)NCCCn1ccnc1 was read as KCNK9 inh inactive, Cl transport mod 0.49, KCNK3 inh inactive, KCNQ1 inh inactive, hERG rescue 4.8* and KCNQ1 pot inactive.
For COc1ccc(C(=O)NC(=S)NNC(=O)c2ccco2)cc1 the results were KCNK9 inh inactive, KCNK3 inh inactive, KCNQ1 inh inactive, hERG rescue -15 and KCNQ1 pot inactive.
`N#Cc1ccc(N[C@@H]2CCN3C(=O)c4ccccc4[C@@H]3C[C@H]2O)cc1` gave KCNK3 inh inactive.
`Cc1c(/C=N/Nc2nc3ccccc3[nH]2)c2ccccc2n1C` gave KCNK9 inh inactive, Cl transport mod -0.48, KCNK3 inh inactive, KCNQ1 inh 7*, hERG rescue -17 and KCNQ1 pot inactive.
